Screening data (PubChem)
Mdm2 MdmX PPI: inhibitors of human Mdm2-MdmX association, primary screen, cell-based, luminescence, split luciferase, SaOS-2, uHTS; Protein Mdm4 (Homo sapiens) + E3 ubiquitin-protein ligase Mdm2 (Homo sapiens), …; SaOS-2 split-luciferase Mdm2/MdmX complementation; inhibition, % at 8 µM; hit rate 3% among 330,000;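 active = inhibition of at least 50% at 8 µM in the primary screen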
Target sequence (O15151 whole entry, looked up): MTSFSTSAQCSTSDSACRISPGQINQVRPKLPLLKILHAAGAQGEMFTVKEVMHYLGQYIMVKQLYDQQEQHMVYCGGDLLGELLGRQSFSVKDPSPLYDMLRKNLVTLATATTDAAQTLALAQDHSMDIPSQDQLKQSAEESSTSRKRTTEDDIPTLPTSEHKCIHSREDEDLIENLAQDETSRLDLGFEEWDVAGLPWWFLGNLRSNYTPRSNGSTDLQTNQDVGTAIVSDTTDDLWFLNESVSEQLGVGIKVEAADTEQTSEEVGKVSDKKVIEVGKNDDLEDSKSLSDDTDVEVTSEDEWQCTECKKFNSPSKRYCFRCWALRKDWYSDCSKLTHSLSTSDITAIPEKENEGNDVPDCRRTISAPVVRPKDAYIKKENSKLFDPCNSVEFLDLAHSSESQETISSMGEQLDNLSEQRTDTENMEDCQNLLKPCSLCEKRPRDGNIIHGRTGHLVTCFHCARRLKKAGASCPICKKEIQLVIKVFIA
Target sequence (Q00987 whole entry, looked up): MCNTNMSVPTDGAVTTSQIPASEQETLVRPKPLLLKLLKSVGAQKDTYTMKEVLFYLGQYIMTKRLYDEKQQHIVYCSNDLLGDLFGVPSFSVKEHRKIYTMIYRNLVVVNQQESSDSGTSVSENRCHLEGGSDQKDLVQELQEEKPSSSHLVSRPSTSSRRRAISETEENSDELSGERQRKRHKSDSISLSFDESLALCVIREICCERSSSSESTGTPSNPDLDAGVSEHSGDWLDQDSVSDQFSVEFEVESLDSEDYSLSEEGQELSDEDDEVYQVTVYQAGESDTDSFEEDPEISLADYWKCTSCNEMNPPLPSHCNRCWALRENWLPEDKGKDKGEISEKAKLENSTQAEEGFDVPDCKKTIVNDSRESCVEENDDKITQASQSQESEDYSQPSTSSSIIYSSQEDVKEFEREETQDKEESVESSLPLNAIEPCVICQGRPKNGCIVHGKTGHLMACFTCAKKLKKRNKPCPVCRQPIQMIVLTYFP
SKKanGAS inh: S. pyogenes SKKanGAS growth inhibitors in kanamycin, primary screen, streptokinase expression inhibitor project, SKKanGAS strain, BacTiter-Glo luminescence; 6 h; inhibition, % at 7.5 µM; hit rate 1.3% among 300,000;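 active = mean replicate score, as percent of positive control median, at least 50; inconclusive = mean below 50 but one replicate at or above 50; inactive = mean and every replicate below 50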;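 note: strain carries kanamycin resistance gene driven by streptokinase promoter and grows in 40 µg/ml kanamycin; loss of luminescence reflects streptokinase promoter inhibition or plain growth inhibition; 0% = median of DMSO wells and 100% = positive control at its reference dose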
T cruzi repl: inhibitors of intracellular T. cruzi growth, primary screen, luminescence, NIH3T3 host cells; T. cruzi beta-gal in NIH3T3, 90 h; inhibition, % (test concentration not listed); hit rate 1.4% among 300,000; AID 1885, 2009;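 active = mean inhibition across valid replicates above about 55%, limit read from the data; inconclusive = mean below that limit but half or more replicates reach it; inactive = mean below it, under half of replicates reach it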;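 note: signal also drops with host cell toxicity which is not excluded here; 0% = plate median of DMSO wells and 100% = zero luminescence signal; higher percent means less beta-gal luminescence so fewer parasites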
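Material: NIH/3T3 host cells with β-galactosidase reporter T. cruzi; Input: 5,000 host fibroblasts per well; Medium: DMEM, 2% fetal bovine serum; Compound: 50 nL DMSO compound solution per well; Schedule: 3 h host attachment, then at least 90 h co-culture; Detection: luminescent β-galactosidase signal after 60 min lysis.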
Calb FLC: C. albicans growth inhibition with fluconazole, primary screen, CaCi-2 strain, Alamar Blue fluorescence | C. albicans CaCi-2 (fluconazole-resistant clinical isolate) + fluconazole, 48 h | growth inhibition, % (concentration not given with the values) | hit rate 0.57% among 300,000 | AID 1979, 2009;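 active = growth inhibition above about 58% in most replicates, limit read from the data, passing the limit was not always enough; inconclusive = exactly half the replicates above a set limit; inactive = most replicates below a set limit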;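 note: all wells also contain fluconazole at 8 µg/ml as a sub-toxic cotreatment; 0% = median of DMSO wells and 100% = median of geldanamycin control wells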
CSC inhib: cancer stem cell viability inhibitors, primary screen, luminescence | cancer stem cell-like cells viability | inhibition, % at 7.5 µM | AID 2717, 2010 | hit rate 1.1% among 300,000; in the data active = inhibition above about 75%; inconclusive = no clear call, values can overlap the other calls; tested in HMLE shEcad cells
Beta apoptosis: inhibitors of cytokine-induced beta cell apoptosis, primary screen, luminescence | INS-1E cytokine-induced death, ATP luminescence, 48 h; percent of positive-control rescue, neutral wells zero | protection from apoptosis, % (test concentration not listed) | hit rate 0.8% among 300,000 | AID 435005, 2010;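 active = Every replicate reaches about 75%, or at least half do and their mean reaches it too, limit read from the data; inconclusive = At least half of replicates reach the limit but their mean does not; inactive = Under half of replicates reach the limit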;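 note: 0% = cytokine-treated negative control wells and 100% = positive control rescue; higher means more ATP so stronger rescue from cytokine killing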
Mdm2-MdmX conf: Mdm2-MdmX complex disruptors, retested hits, confirmation, luminescence, single concentration | shares compounds with Mdm2 MdmX PPI | Mdm2-MdmX binding, luminescent assay | inhibition, % at 8 µM | hit rate 55% among 10,000 | AID 489028, 2010; in the data active = inhibition above about 40%
FLuc counter: full-length luciferase signal inhibition, confirmation, counter-screen for Mdm2/MdmX interaction inhibitor project, cell-based, single concentration, SaOS-2; inhibition, % at 8 µM; SaOS-2 full-length luciferase counterscreen, luminescence; hit rate 77% among 6,200; AID 504607, 2011; shares compounds with Mdm2 MdmX PPI;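 active = mean inhibition at 8 µM reaching about 37%, which flags the compound as non-specific, limit read from the data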;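 note: p53-null SaOS-2 cells with luciferase driven by a doxycycline-inducible promoter; compound on cells about two nights before reading with doxycycline added after day one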
* marks the source's active call; other numbers are inactive results. The list is not random: actives were taken first. Their share in the collection is about 5.7%.

Cc1ccc(NC(=O)Nc2ccc(F)c(Cl)c2)cc1 was read as Mdm2 MdmX PPI -21, SKKanGAS inh -1, T cruzi repl 15, Calb FLC 5, CSC inhib 12 and Beta apoptosis 19.
`Cc1nc(SC(C)C(=O)NCC2CCCO2)c2cc(-c3ccccc3)sc2n1` (stereo not given) gave Mdm2 MdmX PPI 97*, SKKanGAS inh 7, T cruzi repl 7, Calb FLC -7, CSC inhib 48, Beta apoptosis 1, Mdm2-MdmX conf 96* and FLuc counter 55*.
Screening CCOC(=O)c1c(C)[nH]c(C(=O)CSc2nnnn2-c2ccc(C)cc2)c1C returned Mdm2 MdmX PPI 66*, SKKanGAS inh -5, T cruzi repl 9, Calb FLC -1, CSC inhib 5, Beta apoptosis 1 and Mdm2-MdmX conf 8.
Screening CCOc1cc(S(=O)(=O)n2ccnc2)ccc1Br returned Mdm2 MdmX PPI 4, SKKanGAS inh 5, T cruzi repl -19, Calb FLC 0, CSC inhib 2 and Beta apoptosis -14.
For O=C(CN1CCCC1)Nc1ccc(-c2nc3cc(NC(=O)CN4CCCC4)ccc3o2)cc1 the results were Mdm2 MdmX PPI 92*, SKKanGAS inh 1, T cruzi repl 51, Calb FLC inconclusive, CSC inhib 20, Beta apoptosis 10, Mdm2-MdmX conf 64* and FLuc counter 52*.
For O=[N+]([O-])c1ccc(COc2ccc(-c3[nH]ncc3-c3ccc(Cl)cc3)c(O)c2)cc1 the results were Mdm2 MdmX PPI 82*, SKKanGAS inh 95*, T cruzi repl 38, Calb FLC -3, CSC inhib 82*, Beta apoptosis 17, Mdm2-MdmX conf 51* and FLuc counter 43*.
CCOc1ccccc1NC(=O)c1nc(S(=O)(=O)Cc2cccc(C)c2)ncc1Cl was read as Mdm2 MdmX PPI 100*, SKKanGAS inh 73*, T cruzi repl 28, Calb FLC 5, CSC inhib 91*, Beta apoptosis 96*, Mdm2-MdmX conf 76* and FLuc counter 55*.
Screening Cn1c(=O)c(C(=O)NNC(=O)c2ccc(Br)cc2)c(O)c2ccccc21 returned Mdm2 MdmX PPI 54*, SKKanGAS inh 92*, T cruzi repl -10, Calb FLC 0, CSC inhib inconclusive, Beta apoptosis 6 and Mdm2-MdmX conf 30.
COc1ccc(OCCSc2ccc(S(=O)(=O)N3CCCC3)cn2)cc1 was read as Mdm2 MdmX PPI -20, CSC inhib -7 and Beta apoptosis 0.
`COCCN(CCOC)C(=O)c1ccc(CSc2nc3ccccc3s2)cc1` gave Mdm2 MdmX PPI 5, SKKanGAS inh 5, T cruzi repl -5, Calb FLC 1, CSC inhib -10 and Beta apoptosis -2.
For Cc1ccc(C(=O)N2CCN(c3ncnc4c3cnn4-c3ccccc3)CC2)cc1 the results were Mdm2 MdmX PPI 82*, SKKanGAS inh 0, T cruzi repl 19, Calb FLC 17, CSC inhib -11, Beta apoptosis 6, Mdm2-MdmX conf 58* and FLuc counter 68*.
`COc1ccccc1OCCNC(=O)CN1C(=O)NC2(CCCC2)C1=O` gave Mdm2 MdmX PPI 7.
For CC(=O)OCC1(C)CN(c2ccccc2)N(C(=O)c2ccc(C(C)(C)C)cc2)C1=O (stereo not given) the results were SKKanGAS inh -3, T cruzi repl 25 and Calb FLC -45.
Screening COc1c2c(cc3oc(=O)c4c5ccc(O)cc5oc4c13)OC(C)(C)CC2 returned Mdm2 MdmX PPI 81*, SKKanGAS inh 3, T cruzi repl 31, Calb FLC -7, CSC inhib -10, Beta apoptosis 7, Mdm2-MdmX conf 63* and FLuc counter active.
Screening Cc1ccc(-n2nnnc2SCC(=O)Nc2nc(-c3ccc(F)cc3)cs2)cc1C returned Mdm2 MdmX PPI 65*, SKKanGAS inh -7, T cruzi repl 1, Calb FLC -1, CSC inhib 12, Beta apoptosis 1, Mdm2-MdmX conf 39 and FLuc counter 47*.
O=C(Cc1ccc([N+](=O)[O-])cc1)Nc1cc(C(F)(F)F)cc(C(F)(F)F)c1 was read as Mdm2 MdmX PPI 51*, SKKanGAS inh -1, T cruzi repl 70*, Calb FLC -3, CSC inhib 13, Beta apoptosis 13, Mdm2-MdmX conf 75* and FLuc counter 63*.
For O=C(O)CCn1cc(/C=N/O)c(-c2cccc([N+](=O)[O-])c2)n1 the results were Mdm2 MdmX PPI 18, SKKanGAS inh -12, T cruzi repl -17, Calb FLC -6, CSC inhib -15 and Beta apoptosis -4.
`O=C(NCc1cnc2ccccn12)C1CCC(=O)N(Cc2cccc(F)c2)C1` (stereo not given) gave Mdm2 MdmX PPI 11, SKKanGAS inh -6, T cruzi repl 1, Calb FLC 5, CSC inhib 2 and Beta apoptosis -6.
`O=C(Cc1ccc(Br)cc1)NCc1ccccc1` gave Mdm2 MdmX PPI 64*, SKKanGAS inh 1, T cruzi repl -17, Calb FLC -1, CSC inhib 60, Beta apoptosis 22, Mdm2-MdmX conf 52* and FLuc counter 57*.
Screening Cc1c(CC(=O)N2CCC(C(N)=O)CC2)c(=O)oc2cc3c(cc12)CCC1(CCCCC1)O3 returned Mdm2 MdmX PPI 15, SKKanGAS inh 5, T cruzi repl 11, Calb FLC 2 and CSC inhib 1.
`O=C(Cc1csc(Nc2nc(=S)[nH]c3ccccc23)n1)NCc1cccc(Cl)c1` gave Mdm2 MdmX PPI 85*, CSC inhib -6, Beta apoptosis 3 and Mdm2-MdmX conf 18.
For CC(C)c1ccc(/C=N/Nc2cc(N3CCOCC3)nc(N3CCOCC3)n2)cc1 the results were Mdm2 MdmX PPI 13, CSC inhib 28 and Beta apoptosis -2.
